Data as given in ChEMBL document CHEMBL4480408 (J Med Chem, 2019).

How the values were obtained:
[1] = target: GABA-A receptor; anion channel; test: Displacement of [3H]muscimol from orthosteric binding site of GABA(A) receptor in Sprague-Dawley rat cortical synaptic membranes by liquid scintillation counting
[2] = target: GHB high-affinity binding site (rat)
[3] = target: T1, GABA-A receptor; alpha-1/beta-2/gamma-2 (Homo sapiens, UniProt P14867+P18507+P47870); type: cell-based
T1 sequence (P14867 whole entry): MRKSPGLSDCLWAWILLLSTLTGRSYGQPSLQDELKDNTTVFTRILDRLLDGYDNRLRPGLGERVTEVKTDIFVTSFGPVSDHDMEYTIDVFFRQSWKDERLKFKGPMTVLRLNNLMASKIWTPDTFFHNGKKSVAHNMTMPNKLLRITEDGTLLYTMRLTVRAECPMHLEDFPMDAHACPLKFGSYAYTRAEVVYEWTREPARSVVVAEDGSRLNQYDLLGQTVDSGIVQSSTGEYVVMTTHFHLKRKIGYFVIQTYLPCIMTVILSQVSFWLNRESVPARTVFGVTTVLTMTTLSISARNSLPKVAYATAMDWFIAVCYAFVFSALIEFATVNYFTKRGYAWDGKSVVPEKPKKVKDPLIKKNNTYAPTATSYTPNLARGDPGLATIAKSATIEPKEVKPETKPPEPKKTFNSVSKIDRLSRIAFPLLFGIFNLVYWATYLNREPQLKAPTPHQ
T1 sequence (P47870 whole entry): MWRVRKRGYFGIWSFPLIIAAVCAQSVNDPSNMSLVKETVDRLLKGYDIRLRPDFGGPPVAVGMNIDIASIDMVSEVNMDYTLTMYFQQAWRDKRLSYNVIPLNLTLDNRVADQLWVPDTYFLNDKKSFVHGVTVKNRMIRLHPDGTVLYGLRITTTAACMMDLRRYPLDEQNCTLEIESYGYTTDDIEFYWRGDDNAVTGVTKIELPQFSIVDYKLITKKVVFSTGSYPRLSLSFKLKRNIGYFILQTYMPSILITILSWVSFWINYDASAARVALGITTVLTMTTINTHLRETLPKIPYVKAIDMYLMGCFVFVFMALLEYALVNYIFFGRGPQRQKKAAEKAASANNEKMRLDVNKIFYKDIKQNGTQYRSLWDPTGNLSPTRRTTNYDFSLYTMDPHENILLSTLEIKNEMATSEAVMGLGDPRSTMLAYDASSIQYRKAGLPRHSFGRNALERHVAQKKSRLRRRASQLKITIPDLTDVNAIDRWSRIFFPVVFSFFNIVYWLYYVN
T1 sequence (P18507 whole entry): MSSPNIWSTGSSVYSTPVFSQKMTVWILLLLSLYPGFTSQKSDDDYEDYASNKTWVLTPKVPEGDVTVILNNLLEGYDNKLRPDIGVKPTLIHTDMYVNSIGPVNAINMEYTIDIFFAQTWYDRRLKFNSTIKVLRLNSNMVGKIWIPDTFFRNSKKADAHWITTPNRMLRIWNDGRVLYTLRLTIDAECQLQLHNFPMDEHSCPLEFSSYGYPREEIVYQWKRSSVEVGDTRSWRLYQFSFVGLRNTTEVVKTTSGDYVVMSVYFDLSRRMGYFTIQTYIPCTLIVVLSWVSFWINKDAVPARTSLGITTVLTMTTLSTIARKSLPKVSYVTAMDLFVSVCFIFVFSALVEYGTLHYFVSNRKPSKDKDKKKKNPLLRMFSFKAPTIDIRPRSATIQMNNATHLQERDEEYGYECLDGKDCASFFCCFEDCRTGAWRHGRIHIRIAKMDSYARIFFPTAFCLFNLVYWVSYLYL

[4] = Chemical stability of the compound; type: physicochemical
[5] = Metabolic stability in mouse liver microsomes assessed as compound remaining at 20 uM preincubated for 5 mins followed by NADPH addition and measured at 60 mins by UHPLC-MS/MS analysis; type: ADME, Microsome; details: read-out: Stability
Summary of the method: (§1)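 Parent loss and parent-drug formation quantified by UHPLC-MS/MS. Percent remaining = internal-standard-corrected peak area at each time ÷ peak area at 0 min × 100. The 0-min peak area was compared with freshly prepared compound in neat buffer and MeCN. A dash at 0 min means the compound degraded during sample preparation and pre-incubation. Mean of three biological replicates.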

[6] = Metabolic stability in mouse liver microsomes assessed as compound remaining at 20 uM preincubated for 5 mins followed by NADPH addition and measured at 30 mins by UHPLC-MS/MS analysis; type: ADME, Microsome; details: read-out: Stability; summary of the method: as §1
[7] = Plasma concentration in C57BL/6JRj mouse at 10 mg/kg, ip after 30 mins by LC-MS analysis; type: ADME, organism-based
Summary of the method: (§2)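 Mice dosed i.p. at 10 mg/kg. Compound concentrations measured in brain (ng/g) and plasma (ng/mL). Brain-to-plasma distribution ratio taken from these two concentrations.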

[8] = Metabolic stability in mouse plasma assessed as compound remaining at 10 uM preincubated for 5 mins followed by NADPH addition and measured at 120 mins by UHPLC-MS/MS analysis; type: ADME, cell-free; details: read-out: Stability; summary of the method: as §1
[9] = Metabolic stability in mouse plasma assessed as compound remaining at 10 uM preincubated for 5 mins followed by NADPH addition and measured at 0 min by UHPLC-MS/MS analysis; type: ADME, cell-free; details: read-out: Stability; summary of the method: as §1
[10] = Drug uptake in C57BL/6JRj mouse brain at 10 mg/kg, ip after 30 mins by LC-MS analysis; type: ADME, organism-based; details: read-out: Drug uptake; summary of the method: as §2
[11] = Ratio of drug uptake in C57BL/6JRj mouse brain to plasma at 10 mg/kg, ip after 30 mins by LC-MS analysis; type: ADME, organism-based; details: read-out: BPR; summary of the method: as §2
[12] = Metabolic stability in mouse plasma assessed as compound remaining at 10 uM preincubated for 5 mins followed by NADPH addition and measured at 60 mins by UHPLC-MS/MS analysis; type: ADME, cell-free; details: read-out: Stability; summary of the method: as §1
[13] = Metabolic stability in mouse liver microsomes assessed as compound remaining at 20 uM preincubated for 5 mins followed by NADPH addition and measured at 0 min by UHPLC-MS/MS analysis; type: ADME, Microsome; details: read-out: Stability; summary of the method: as §1
[14] = Dissociation constant, pKa of the compound; type: physicochemical
[15] = Agonist activity at GABA(B) receptor (unknown origin); set-up: species or system Homo sapiens

| Structure (SMILES) | Ki [1] [µM] | Ki [2] [µM] | other results |
| --- | --- | --- | --- |
| N=c1ccc(-c2ccc(OCc3ccccc3)cc2)nn1CCCC(=O)O | 0.016 | 3.1 |  |
| COc1ccc(-c2ccc3nc(CC(=O)O)cn3n2)cc1 | > 100 | 0.83 | pKi [2]: 6.09 |
| COc1ccc(C2=NN3CC(CC(=O)O)N=C3C=C2)cc1 (stereo unspecified) | > 100 | 45 |  |
| N=c1ccc(-c2cccc(O)c2)nn1CCCC(=O)O | 0.13 | 16 | IC50 [3]: 3.9 µM |
| CC(C)(C)C(=O)OCOC(=O)Cc1cn2nc(-c3ccc(Cl)cc3)ccc2n1 |  |  | Stability [4]: Unstable |
| CC(C)(C)OC(=O)Cc1cn2nc(-c3ccc(Cl)cc3)ccc2n1 |  |  | remaining at 1 h, 20 µM [5]: 98%; remaining at 0.5 h, 20 µM [6]: 90%; concentration at 0.5 h [7]: 212 ng/mL; remaining at 2 h, 10 µM [8]: 36%; remaining at 0 h, 10 µM [9]: 100%; concentration at 0.5 h [10]: 798 ng/g; Kp at 0.5 h [11]: 3.68; remaining at 1 h, 10 µM [12]: 51%; remaining at 0 h, 20 µM [13]: 100% |
| O=C(O)CC1CN2N=C(c3cccc(Cl)c3)C=CC2=N1 (stereo unspecified) | > 100 | > 100 |  |
| N=c1ccc(-c2ccc(O)cc2)nn1CCCC(=O)O | 0.22 | 15 | IC50 [3]: 11 µM |
| O=C(O)Cc1cn2nc(-c3cccc(OCc4ccccc4)c3)ccc2n1 | > 100 | 0.51 | pKi [2]: 6.33 |
| O=C(O)CC1CN2N=C(c3ccccc3)C=CC2=N1 (stereo unspecified) | > 100 | 427 | pKi [2]: 3.41 |
| N=c1ccc(-c2cccc([N+](=O)[O-])c2)nn1CCCC(=O)O | 0.078 | 13 | IC50 [3]: 4.4 µM |
| N=c1ccc(-c2ccccc2)nn1CCCC(=O)O | 0.81 | 100 |  |
| CC(=O)OCOC(=O)Cc1cn2nc(-c3ccc(Cl)cc3)ccc2n1 |  |  | Stability [4]: Unstable |
| CCOC(=O)Cc1cn2nc(-c3ccc(Cl)cc3)ccc2n1 |  |  | Stability [4]: Unstable |
| N=c1ccc(-c2cccc(Cl)c2)nn1CCCC(=O)O | 0.039 | 21 | pKi [2]: 4.66 |
| O=C(O)Cc1cn2nc(-c3ccc(Cl)c(Cl)c3)ccc2n1 | > 100 | 0.19 | pKi [2]: 6.77 |

| Structure (SMILES) | Ki [1] [µM] | Ki [2] [µM] | other results |
| --- | --- | --- | --- |
| COc1cccc(-c2ccc3nc(CC(=O)O)cn3n2)c1 | > 100 | 0.44 |  |
| O=C(O)CCC(O)c1ccc(OCc2ccccc2)cc1 (stereo unspecified) | > 100 | 0.12 |  |
| O=C(O)Cc1cn2nc(-c3ccc(Cl)cc3)ccc2n1 | > 100 | 0.22 | pKa [14]: 4.5; remaining at 1 h, 20 µM [5]: 100%; remaining at 0.5 h, 20 µM [6]: 105%; concentration at 0.5 h [7]: 7600 ng/mL; remaining at 2 h, 10 µM [8]: 99%; remaining at 0 h, 10 µM [9]: 100%; Stability [4]: Stable; concentration at 0.5 h [10]: 59 ng/g; Kp at 0.5 h [11]: 0.008; remaining at 1 h, 10 µM [12]: 97%; remaining at 0 h, 20 µM [13]: 100% |
| N=c1ccc(-c2ccc(Cl)cc2)nn1CCCC(=O)O | 0.61 | 11 | pKi [1]: 6.23; pKi [2]: 4.99 |
| O=C(O)Cc1cn2ccccc2n1 | > 100 | 72 |  |
| On1cc(C2CCNCC2)c(-c2cccc(-c3ccccc3)c2)n1 | 0.03 | > 100 |  |
| N=c1ccc(-c2cccc(OCc3ccccc3)c2)nn1CCCC(=O)O | 0.87 | 4.2 | pKi [1]: 6.07; pKi [2]: 5.39 |
| O=C(O)Cc1cn2nc(-c3cccc(Cl)c3)ccc2n1 | > 100 | 0.23 |  |
| O=C(O)CCCO [OXYBATE] |  |  | EC50 [15]: 5000 µM |
| O=C(O)Cc1cn2ncccc2n1 | > 100 | 9.9 |  |
| N=c1ccc(-c2ccc([N+](=O)[O-])cc2)nn1CCCC(=O)O | 0.75 | 14 | IC50 [3]: 30 µM |
| N=c1ccc(-c2cccc(N)c2)nn1CCCC(=O)O | 1.1 | 30 | IC50 [3]: 30 µM |
| COc1cccc(C2=NN3CC(CC(=O)O)N=C3C=C2)c1 (stereo unspecified) | > 100 | > 100 |  |
| O=C(O)Cc1cn2nc(-c3ccc(OCc4ccccc4)cc3)ccc2n1 | > 100 | 2.2 |  |
| O=C(O)CC1CN2N=C(c3ccc(Cl)cc3)C=CC2=N1 (stereo unspecified) | > 100 | 146 | pKa [14]: 9.7 |
